Legend:
[1] = molecular target: T1, Adrenergic receptor alpha-1 (Rattus norvegicus, UniProt P15823+P23944+P43140); assay: Binding affinity against Alpha-1 adrenergic receptor, activity is expressed as IC50 values; type: protein assay
T1 sequence (P15823 whole entry): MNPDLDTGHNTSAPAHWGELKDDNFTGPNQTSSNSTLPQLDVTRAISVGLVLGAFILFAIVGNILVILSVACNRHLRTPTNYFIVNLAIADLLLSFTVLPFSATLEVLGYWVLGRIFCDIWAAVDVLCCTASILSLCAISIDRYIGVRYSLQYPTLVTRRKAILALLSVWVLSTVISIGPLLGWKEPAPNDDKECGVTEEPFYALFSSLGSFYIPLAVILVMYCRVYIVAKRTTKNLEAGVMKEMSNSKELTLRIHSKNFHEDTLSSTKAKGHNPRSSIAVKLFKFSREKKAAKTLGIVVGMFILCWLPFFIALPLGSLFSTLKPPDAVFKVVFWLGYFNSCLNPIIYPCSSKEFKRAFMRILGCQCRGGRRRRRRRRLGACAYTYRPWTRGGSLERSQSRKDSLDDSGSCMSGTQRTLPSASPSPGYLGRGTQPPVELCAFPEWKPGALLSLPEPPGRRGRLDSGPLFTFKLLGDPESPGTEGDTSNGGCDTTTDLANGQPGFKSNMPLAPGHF
T1 sequence (P23944 whole entry): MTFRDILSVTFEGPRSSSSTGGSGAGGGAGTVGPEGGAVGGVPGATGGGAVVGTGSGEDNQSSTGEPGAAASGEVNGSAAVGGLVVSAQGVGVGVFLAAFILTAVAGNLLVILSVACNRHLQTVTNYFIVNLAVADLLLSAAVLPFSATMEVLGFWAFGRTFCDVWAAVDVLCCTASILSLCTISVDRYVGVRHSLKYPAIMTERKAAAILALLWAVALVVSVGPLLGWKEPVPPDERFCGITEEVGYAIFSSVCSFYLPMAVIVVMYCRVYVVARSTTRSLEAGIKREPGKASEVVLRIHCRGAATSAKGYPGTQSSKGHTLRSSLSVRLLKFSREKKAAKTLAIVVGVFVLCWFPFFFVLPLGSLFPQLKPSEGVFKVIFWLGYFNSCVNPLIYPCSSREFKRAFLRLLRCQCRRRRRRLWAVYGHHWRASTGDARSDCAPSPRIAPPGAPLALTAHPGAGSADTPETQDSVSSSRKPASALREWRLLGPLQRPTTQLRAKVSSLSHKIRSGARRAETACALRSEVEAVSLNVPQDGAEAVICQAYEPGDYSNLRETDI
T1 sequence (P43140 whole entry): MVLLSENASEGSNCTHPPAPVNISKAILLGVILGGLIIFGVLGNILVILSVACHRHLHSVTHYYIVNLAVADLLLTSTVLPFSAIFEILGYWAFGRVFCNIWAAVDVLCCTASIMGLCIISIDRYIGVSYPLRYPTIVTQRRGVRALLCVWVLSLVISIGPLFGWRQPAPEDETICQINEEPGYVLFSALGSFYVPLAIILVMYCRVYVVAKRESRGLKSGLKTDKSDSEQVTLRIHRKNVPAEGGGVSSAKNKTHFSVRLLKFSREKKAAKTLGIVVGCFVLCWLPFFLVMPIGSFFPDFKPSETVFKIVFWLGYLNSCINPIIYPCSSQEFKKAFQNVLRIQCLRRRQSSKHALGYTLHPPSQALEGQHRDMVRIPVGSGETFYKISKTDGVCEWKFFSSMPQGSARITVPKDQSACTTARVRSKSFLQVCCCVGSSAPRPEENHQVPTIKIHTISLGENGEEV

Mus musculus = species on record: Mus musculus; assay: Antagonism of methyl phenidate-induced gnawing behavior in mice; type: functional
Procedure, shortened: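 Test compound given ip (or sc) 2 h before methyl phenidate (60 mg/kg); mice housed in pairs on corrugated cardboard in gnawing cages, 5–9 pairs per dose.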

Rattus norvegicus [2] = species on record: Rattus norvegicus; assay: Cataleptogenic effect in rats; type: functional
Procedure, shortened: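 Rats scored on a vertical wire grid hourly 1–6 h after dosing; catalepsy counted when immobility lasted at least 15 s.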

D(2) dopamine receptor = D(2) dopamine receptor (Rattus norvegicus, UniProt P61169); assay: Binding affinity against dopamine receptor D2
D(1A) dopamine receptor [3] = molecular target: T2, D(1A) dopamine receptor (Rattus norvegicus, UniProt P18901); assay: The compound was tested for the binding affinity against Dopamine receptor D1 activity is expressed as IC50 values.
Procedure, shortened: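 [3H]SCH 23390 displaced from rat striatal membrane preparations; IC50 read from log-concentration–effect curves, two complete curves of five test concentrations run in triplicate over three decades.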

Rattus norvegicus [4] = species on record: Rattus norvegicus; assay: In vitro inhibition of [3H]5-HT uptake in rat brain (minus pons, medulla oblongata and cerebellum) homogenates.; type: functional
[5] = molecular target: 5-hydroxytryptamine receptor 2A (Rattus norvegicus, UniProt P14842); assay: Binding affinity for 5-hydroxytryptamine 2A receptor, activity is expressed as IC50 values.
Rattus norvegicus [6] = species on record: Rattus norvegicus; assay: In vitro inhibition of [3H]dopamine uptake in rat corpus striatum homogenates.; type: functional
Rattus norvegicus [7] = species on record: Rattus norvegicus; assay: In vitro inhibition of [3H]NE uptake in rat occipital lobe (plus temporal cortex) homogenates.; type: functional
D(1A) dopamine receptor [8] = molecular target: T2, D(1A) dopamine receptor; assay: Binding affinity for dopamine receptor D1, activity is expressed as IC50 values.
[9] = Rattus norvegicus, read-out: ED50

Chain of D(2) dopamine receptor (P61169 whole entry): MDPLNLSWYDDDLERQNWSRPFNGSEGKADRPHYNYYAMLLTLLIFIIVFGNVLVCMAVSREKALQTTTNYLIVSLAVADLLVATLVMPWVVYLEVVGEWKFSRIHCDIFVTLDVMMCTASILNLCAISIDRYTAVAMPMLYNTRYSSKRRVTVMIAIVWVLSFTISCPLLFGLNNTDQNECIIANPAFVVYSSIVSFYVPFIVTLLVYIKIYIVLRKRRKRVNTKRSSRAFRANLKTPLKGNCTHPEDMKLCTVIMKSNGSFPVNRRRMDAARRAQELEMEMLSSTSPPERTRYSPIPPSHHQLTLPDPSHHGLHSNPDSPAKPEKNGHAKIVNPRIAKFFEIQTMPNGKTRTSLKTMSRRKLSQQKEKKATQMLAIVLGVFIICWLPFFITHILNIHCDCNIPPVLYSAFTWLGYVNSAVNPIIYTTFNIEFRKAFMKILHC
T2 sequence (P18901 whole entry): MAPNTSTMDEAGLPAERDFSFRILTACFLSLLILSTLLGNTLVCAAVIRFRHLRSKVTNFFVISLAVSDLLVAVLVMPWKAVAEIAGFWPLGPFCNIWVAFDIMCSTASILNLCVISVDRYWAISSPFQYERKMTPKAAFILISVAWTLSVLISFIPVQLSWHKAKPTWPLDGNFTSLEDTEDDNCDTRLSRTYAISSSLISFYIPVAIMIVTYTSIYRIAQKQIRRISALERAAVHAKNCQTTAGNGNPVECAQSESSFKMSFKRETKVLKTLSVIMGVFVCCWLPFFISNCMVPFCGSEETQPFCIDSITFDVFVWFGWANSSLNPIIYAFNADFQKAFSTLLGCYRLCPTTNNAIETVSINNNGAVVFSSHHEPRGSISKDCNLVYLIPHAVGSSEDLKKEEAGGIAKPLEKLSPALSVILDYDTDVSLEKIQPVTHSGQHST
Chain of 5-hydroxytryptamine receptor 2A (P14842 whole entry): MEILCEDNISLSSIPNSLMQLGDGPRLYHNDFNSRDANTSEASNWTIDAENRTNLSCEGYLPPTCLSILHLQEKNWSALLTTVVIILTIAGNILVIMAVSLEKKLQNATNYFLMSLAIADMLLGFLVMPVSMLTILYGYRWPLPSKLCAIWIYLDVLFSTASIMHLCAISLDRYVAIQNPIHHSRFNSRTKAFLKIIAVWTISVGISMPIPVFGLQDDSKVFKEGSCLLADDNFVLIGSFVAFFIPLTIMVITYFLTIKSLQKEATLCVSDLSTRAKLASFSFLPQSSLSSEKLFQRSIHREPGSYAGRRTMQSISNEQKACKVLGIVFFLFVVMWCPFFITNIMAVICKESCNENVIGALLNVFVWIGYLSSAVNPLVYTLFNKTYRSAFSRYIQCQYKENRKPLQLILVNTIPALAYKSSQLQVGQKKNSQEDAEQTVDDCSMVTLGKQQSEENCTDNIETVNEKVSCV

SMILES	IC50 [1] [µM]	ED50 (Mus musculus; Mus musculus, read-out: ED50) [µmol/kg]	ED50 (Rattus norvegicus [2]; [9]) [µmol/kg]	IC50 (D(2) dopamine receptor) [µM]	IC50 (D(1A) dopamine receptor [3]) [µM]	IC50 (Rattus norvegicus [4]) [µM]	ED50 (Mus musculus) [µM/kg]	IC50 [5] [µM]	IC50 (Rattus norvegicus [6]) [µM]	ED50 (Rattus norvegicus [2]) [µM/kg]	IC50 (Rattus norvegicus [7]) [µM]	IC50 (D(1A) dopamine receptor [8]) [µM]
CN1CCN(C2CC(c3ccsc3)c3ccc(Cl)cc32)CC1(C)C (configuration not stated)	0.014	1.3	44									
CN1CCN(C2CC(c3ccc(F)cc3)c3cc(Cl)ccc32)CC1(C)C (configuration not stated)	0.094	> 110										
CN1CCN(C2CC(c3ccc(F)cc3)c3cccc(F)c32)CC1(C)C (configuration not stated)	0.015	6.9	> 90									
CN1CCN(C2CC(c3ccccc3)c3ccccc32)CC1 (configuration not stated)				0.69	0.48							
OCCN1CCN(C2CC(c3ccc(F)cc3)c3ccc(Cl)cc32)CC1 (configuration not stated)					0.0083							
OCCN1CCN(C2CC(c3ccc(F)cc3)c3cc(Cl)ccc32)CC1 (configuration not stated)					1.8							
OCCN1CCN(C2CC(c3ccc(F)cc3)c3c(Cl)cccc32)CC1 (configuration not stated)					2							
CN1CCN(C2CC(c3ccccc3)c3ccc(Cl)cc32)CC1(C)C (single isomer, unassigned; (-))	0.01			0.0095		4	8.8	0.0044	0.39	>85	1.7	0.0011
CC1(C)CN(C2CC(c3ccsc3)c3ccc(Cl)cc32)CCN1 (single isomer, unassigned; (-))	0.025	11	> 49	0.0071		4.5		0.0019	2.7		4	0.00084
CN1CCN(C2CC(c3ccccc3)c3ccc(Cl)cc32)CC1(C)C (stereo in doubt; 38)	0.023		> 76				24					
CN1CCN(C2CC(c3ccc(F)cc3)c3ccc(F)cc32)CC1(C)C (stereo in doubt; 40)	0.012						2.1			>68		
CC1(C)CN(C2CC(c3ccc(F)cc3)c3ccc(Cl)cc32)CCN1 (stereo in doubt; 41)	0.039	6.7	> 48									
CN1CCN(C2CC(c3ccc(F)cc3)c3ccccc32)CC1(C)C (stereo in doubt; (-)-39)	0.0044			0.012		10	7.2	0.0029	5.2	>44	17	0.0025
CN1CCN(C2CC(c3ccc(F)cc3)c3ccc(F)cc32)CC1(C)C (stereo in doubt; (-)-40)	0.0047		42	0.0068		12	1	0.0019	4		> 10	0.00071
CC1(C)CN(C2CC(c3ccc(F)cc3)c3ccc(Cl)cc32)CCN1 (stereo in doubt; (-)-41)	0.012			0.009		1.8	5.6	0.0037	0.4	>84	2.2	0.0011

From ChEMBL document CHEMBL1128174, “Enhanced D1 affinity in a series of piperazine ring substituted 1-piperazino-3-arylindans with potential atypical antipsychotic activity” (J Med Chem, 1995)
